# Measurements reported in ChEMBL document CHEMBL1944589, “Identification of novel SAR properties of the Jak2 small molecule inhibitor G6: significance of the para-hydroxyl orientation” (2012).
# Activity calls are given as the source filed them. No cut-off for these calls is given here.
# Legend:
# [1] = target: Tyrosine-protein kinase JAK2 (Homo sapiens) (UniProt O60674); assay: Jak2-mediated GST-STAT1 phosphorylation at 2.5 uM after 30 mins by Western blot analysis as % of control
# HEL [2] = assay: Induction of apoptosis in human HEL cells at 10 uM after 48 hrs by annexinV-propidium iodide staining-based flow cytometric analysis; type: functional, cell-based
# How it was run: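 HEL cells were exposed to 10 μM of each compound for 48 h, then stained with Annexin V and propidium iodide and analyzed by flow cytometry. Early apoptosis was scored as Annexin V-positive, PI-negative. Data come from two independent experiments, each in triplicate.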
# HEL [3] = assay: Cell cycle arrest in human HEL cells assessed as effect on CDK1 expression at 25 uM after 24 hrs by Western blot analysis; type: functional, cell-based
# How it was run: (§1)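 HEL cells were exposed to 25 μM of each compound for 24 h. Lysates were immunoblotted for cyclin A, cyclin B1 and CDK1, with β-actin as the loading control. Two independent experiments were run.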
# Bone marrow cell [4] = assay: Anticolonegic activity in mouse bone marrow cells expressing Jak2 V617F mutation assessed as decrease in number of granulocyte/macrophage colony forming units at 25 uM after 24 hrs and measured on day 6; type: functional, cell-based
# How it was run: (§2)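 Bone marrow cells taken from 6-month-old Jak2-V617F transgenic mice were incubated ex vivo in medium containing 25 μM of each compound for 0, 12 or 24 h. Cells were then washed, plated in methylcellulose (semi-solid) medium and cultured for 6 further days. BFU-E and CFU-GM colonies were counted. Each condition was run in duplicate and compared with the 0 h condition.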
# HEL [5] = assay: Growth inhibition of human HEL cells expressing Jak2 V617F mutation at 0.03 to 30 uM after 72 hrs by trypan blue exclusion B assay; type: functional, cell-based
# How it was run: (§3)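 HEL cells were incubated with graded compound concentrations for 72 h. Viability was determined by trypan blue exclusion.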
# [6] = target: Tyrosine-protein kinase JAK2 (Homo sapiens) (UniProt O60674); assay: Jak2 autophosphorylation at 2.5 uM after 30 mins by Western blot analysis as % of control
# HEL [7] = assay: Cell cycle arrest in human HEL cells assessed as decrease in cyclin A expression at 25 uM after 24 hrs by Western blot analysis; type: functional, cell-based
# How it was run: as §1
# HEL [8] = assay: Cell cycle arrest in human HEL cells assessed as effect on cyclin B1 expression at 25 uM after 24 hrs by Western blot analysis; type: functional, cell-based
# How it was run: as §1
# BaF3 [9] = assay: Growth inhibition of mouse BAF3 cells expressing Jak2 V617 mutation at 30 uM after 72 hrs by MTS assay; type: functional, cell-based
# How it was run: (§4)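 Ba/F3 cells expressing EpoR and Jak2-V617F were incubated with graded compound concentrations for 72 h. Viability was read by MTS assay. Data come from two independent experiments, each in triplicate.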
# HEL [10] = assay: Induction of apoptosis in human HEL cells assessed as cleavage of PARP at 25 uM after 24 hrs by Western blot analysis; type: functional, cell-based
# How it was run: (§5)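 HEL cells were exposed to 25 μM of each compound for 24 h. Cleavage of PARP, caspase-3, Bid and Bim was assessed by Western blot. Two experiments were run for each blot.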
# Bone marrow cell [11] = assay: Anticolonegic activity in mouse bone marrow cells expressing Jak2 V617F mutation assessed as decrease in number of erythroid burst forming units at 25 uM after 24 hrs and measured on day 6; type: functional, cell-based
# How it was run: as §2
# HEL [12] = assay: Induction of apoptosis in human HEL cells assessed as cleavage of Bim at 25 uM after 24 hrs by Western blot analysis; type: functional, cell-based
# How it was run: as §5
# BaF3 [13] = assay: Growth inhibition of mouse BAF3 cells expressing Jak2 […] mutation after 72 hrs by MTS assay; type: functional, cell-based
# How it was run: as §4
# Bone marrow cell [14] = assay: Anticolonegic activity in mouse bone marrow cells expressing Jak2 V617F mutation assessed as decrease in number of erythroid burst forming units at 25 uM after 12 hrs and measured on day 6; type: functional, cell-based
# How it was run: as §2
# HEL [15] = assay: Growth inhibition of human HEL cells expressing Jak2 V617F mutation at 0.85 uM after 72 hrs by trypan blue exclusion B assay; type: functional; conditions: read-out: GI
# How it was run: as §3
# HEL [16] = assay: Growth inhibition of human HEL cells expressing Jak2 V617F mutation after 72 hrs by trypan blue exclusion B assay; type: functional, cell-based
# How it was run: as §3
# HEL [17] = assay: Induction of apoptosis in human HEL cells assessed as cleavage of Bid at 25 uM after 24 hrs by Western blot analysis; type: functional, cell-based
# How it was run: as §5
# [18] = target: Tyrosine-protein kinase JAK2 (Homo sapiens) (UniProt O60674); assay: Inhibition of Jak2-mediated STAT5 phosphorylation at Try694 in human HEL cells at 25 uM after 24 hrs by Western blot analysis; type: cell-based
# How it was run: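 HEL cells were exposed to 25 μM of each compound for 24 h. Lysates were immunoprecipitated for STAT5 and phospho-STAT5 was detected by Western blot. Densitometry expressed phospho-STAT5 as percent of total, normalized to the DMSO control; n = 4.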
# HEL [19] = assay: Cell cycle arrest in human HEL cells assessed as decrease in cell population at G1 phase at 10 uM after 24 hrs by flow cytometric analysis; type: functional, cell-based
# How it was run: (§6)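 HEL cells were exposed to 10 μM of each compound for 24 h. DNA content was then analyzed by flow cytometry. Data come from two experiments, each measured in triplicate.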
# HEL [20] = assay: Cell cycle arrest in human HEL cells assessed as increase in cell population at G2 phase at 10 uM after 24 hrs by flow cytometric analysis; type: functional, cell-based
# How it was run: as §6
# HEL [21] = assay: Growth inhibition of human HEL cells expressing Jak2 V617F mutation at 0.03 to 30 uM by trypan blue exclusion B assay; type: functional, cell-based; conditions: TDE = time-dependent effect
# BaF3 [22] = assay: Growth inhibition of mouse BAF3 cells expressing Jak2 V617 mutation at 0.03 to 30 uM by MTS assay; type: functional, cell-based; conditions: TDE = time-dependent effect
# How it was run: as §4
# HEL [23] = assay: Growth inhibition of human HEL cells expressing Jak2 V617F mutation at 0.03 to 30 uM at 24 to 72 hrs by trypan blue exclusion B assay; type: functional, cell-based
# HEL [24] = assay: Induction of apoptosis in human HEL cells assessed as cleavage of caspase-3 at 25 uM after 24 hrs by Western blot analysis; type: functional, cell-based
# How it was run: as §5
# Bone marrow cell [25] = assay: Anticolonegic activity in mouse bone marrow cells expressing Jak2 V617F mutation assessed as decrease in number of granulocyte/macrophage colony forming units at 25 uM after 12 hrs and measured on day 6; type: functional, cell-based
# How it was run: as §2
# HEL [26] = assay: Cell cycle arrest in human HEL cells assessed as accumulation at G2/M phase at 10 uM after 24 hrs by flow cytometric analysis; type: functional, cell-based
# How it was run: as §6
# Chain of Tyrosine-protein kinase JAK2 (Homo sapiens) (O60674 whole entry): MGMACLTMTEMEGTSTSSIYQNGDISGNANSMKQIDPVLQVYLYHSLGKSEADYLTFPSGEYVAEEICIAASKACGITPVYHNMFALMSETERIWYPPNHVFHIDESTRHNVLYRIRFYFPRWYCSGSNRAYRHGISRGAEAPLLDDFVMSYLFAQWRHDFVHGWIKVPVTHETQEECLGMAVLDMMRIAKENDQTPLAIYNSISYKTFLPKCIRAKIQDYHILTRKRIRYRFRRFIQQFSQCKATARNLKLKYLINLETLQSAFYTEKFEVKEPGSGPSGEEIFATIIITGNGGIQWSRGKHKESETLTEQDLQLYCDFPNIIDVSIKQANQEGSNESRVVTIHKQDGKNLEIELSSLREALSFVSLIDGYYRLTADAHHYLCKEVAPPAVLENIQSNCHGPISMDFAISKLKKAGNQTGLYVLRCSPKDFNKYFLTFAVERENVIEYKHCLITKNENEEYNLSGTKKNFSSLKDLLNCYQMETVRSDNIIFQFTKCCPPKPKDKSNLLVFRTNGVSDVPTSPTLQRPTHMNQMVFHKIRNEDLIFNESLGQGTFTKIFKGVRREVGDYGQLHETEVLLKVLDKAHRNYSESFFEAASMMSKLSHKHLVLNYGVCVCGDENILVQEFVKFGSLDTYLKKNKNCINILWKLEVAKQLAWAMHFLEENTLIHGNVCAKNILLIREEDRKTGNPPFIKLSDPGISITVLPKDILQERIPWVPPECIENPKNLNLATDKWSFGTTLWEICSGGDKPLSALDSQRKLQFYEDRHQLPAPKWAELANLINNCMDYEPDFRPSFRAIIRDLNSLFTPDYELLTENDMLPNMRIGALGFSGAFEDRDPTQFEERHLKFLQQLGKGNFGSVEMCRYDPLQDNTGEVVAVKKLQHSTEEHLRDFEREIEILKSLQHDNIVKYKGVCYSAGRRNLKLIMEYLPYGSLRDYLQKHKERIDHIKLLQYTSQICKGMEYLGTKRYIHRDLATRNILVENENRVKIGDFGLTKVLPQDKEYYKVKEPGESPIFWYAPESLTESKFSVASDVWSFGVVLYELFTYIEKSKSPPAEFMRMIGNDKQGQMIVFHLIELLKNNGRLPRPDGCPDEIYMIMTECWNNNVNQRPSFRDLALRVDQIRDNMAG
residual activity [1],residual activity [6],Compound,Activity (HEL [2]),Activity (HEL [3]),Activity (Bone marrow cell [4]),growth inhibition (GI) (HEL [5]),Activity (HEL [7]),Activity (HEL [8]),Activity (HEL [10]),Activity (Bone marrow cell [11]),Activity (Bone marrow cell [14]),Activity (HEL [19]),Activity (HEL [20]),Activity (HEL [24]),Activity (Bone marrow cell [25]),Activity (HEL [26]),other results
93.3%,94.4%,CN(C)Cc1ccc(/C=C/c2ccc(CN(C)C)c(O)c2)cc1O,inactive,inactive,Active,Active,inactive,inactive,inactive,–,–,–,–,–,–,–,growth inhibition (GI) (BaF3 [9]): Active
89.1%,89.1%,C/C(=C(/C)c1ccc(O)c(CN(C)C)c1)c1ccc(O)c(CN(C)C)c1,Active,inactive,Active,Active,inactive,inactive,Active,Active,–,–,–,–,–,–,–
71.5%,44.2%,CN(C)Cc1cc(/C=C/c2ccc(O)c(CN(C)C)c2)ccc1O,Active,inactive,Active,–,Active,inactive,Active,Active,Active,Active,Active,Active,Active,Active,Activity (HEL [12]): Active; growth inhibition (GI) (BaF3 [13]): Dose-dependent effect; inhibition of growth at 0.85 µM (HEL [15]): 50%; growth inhibition (GI) (HEL [16]): Dose-dependent effect; Activity (HEL [17]): Active; inhibition [18]: Active; growth inhibition (GI) (HEL [21]): tde; growth inhibition (GI) (BaF3 [22]): tde; growth inhibition (GI) (HEL [23]): Active
104%,98.4%,C/C(=C(/C)c1ccc(CN(C)C)c(O)c1)c1ccc(CN(C)C)c(O)c1,Active,inactive,Active,Active,Active,inactive,Active,Active,Active,Active,Active,Active,Active,Active,–
